According to ChEMBL document CHEMBL3098056, “Small molecule inhibitors of anthrax lethal factor toxin” (Bioorg Med Chem, 2014):

Experiments:
Lethal factor [1] = molecular target: T1, Lethal factor (Bacillus anthracis, UniProt P15917)
T1 sequence (P15917 whole entry): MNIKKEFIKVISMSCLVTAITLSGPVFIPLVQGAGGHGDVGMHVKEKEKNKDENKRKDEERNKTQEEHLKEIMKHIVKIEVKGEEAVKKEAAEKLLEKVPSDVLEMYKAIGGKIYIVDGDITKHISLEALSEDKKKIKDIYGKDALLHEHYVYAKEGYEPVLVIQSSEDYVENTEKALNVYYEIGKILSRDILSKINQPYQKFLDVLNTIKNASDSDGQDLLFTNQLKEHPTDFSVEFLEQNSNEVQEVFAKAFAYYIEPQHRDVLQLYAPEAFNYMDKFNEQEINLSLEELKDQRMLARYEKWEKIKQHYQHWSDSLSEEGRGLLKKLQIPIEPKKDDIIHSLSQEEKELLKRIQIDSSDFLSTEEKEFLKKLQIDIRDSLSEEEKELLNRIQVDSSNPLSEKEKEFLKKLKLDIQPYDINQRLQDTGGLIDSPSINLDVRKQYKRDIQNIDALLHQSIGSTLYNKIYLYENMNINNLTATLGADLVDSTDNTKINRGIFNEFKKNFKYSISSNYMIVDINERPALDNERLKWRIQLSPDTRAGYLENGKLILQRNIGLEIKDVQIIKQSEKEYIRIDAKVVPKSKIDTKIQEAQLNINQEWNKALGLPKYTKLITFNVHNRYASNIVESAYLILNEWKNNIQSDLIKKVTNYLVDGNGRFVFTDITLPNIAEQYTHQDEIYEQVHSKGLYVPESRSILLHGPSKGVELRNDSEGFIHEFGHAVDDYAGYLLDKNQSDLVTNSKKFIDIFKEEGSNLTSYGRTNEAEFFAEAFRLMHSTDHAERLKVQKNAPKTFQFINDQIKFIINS

Lethal factor [2] = molecular target: T1, Lethal factor; experiment: Non-competitive inhibition of Bacillus anthracis lethal factor using 3.12 uM MCA-KKVYPYPME[dnp]K amide as substrate after 30 mins by Eadie-Hofstee plot analysis
[3] = molecular target: Botulinum neurotoxin type A (Clostridium botulinum, UniProt P0DPI0); experiment: Inhibition of Clostridium bolulinum BoNT/A assessed as cleavage of MOCAc-Lys-Lys-Val-Tyr-Pro-Tyr-Pro-Met-Glu-Lys(Dnp)-NH2 after 40 mins by FRET assay
Outline: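 BoNT/A light chain (2 nM) in a 96-well FRET format. Reactions were stopped with acetic acid to 0.5% and cleaved-substrate fluorescence read at 485 nm with excitation at 398 nm. The same format served for IC50 and mechanism kinetics.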

Interstitial collagenase = molecular target: T2, Interstitial collagenase (Homo sapiens, UniProt P03956); experiment: Inhibition of human MMP-1 after 60 mins by FRET assay
T2 sequence (P03956 whole entry): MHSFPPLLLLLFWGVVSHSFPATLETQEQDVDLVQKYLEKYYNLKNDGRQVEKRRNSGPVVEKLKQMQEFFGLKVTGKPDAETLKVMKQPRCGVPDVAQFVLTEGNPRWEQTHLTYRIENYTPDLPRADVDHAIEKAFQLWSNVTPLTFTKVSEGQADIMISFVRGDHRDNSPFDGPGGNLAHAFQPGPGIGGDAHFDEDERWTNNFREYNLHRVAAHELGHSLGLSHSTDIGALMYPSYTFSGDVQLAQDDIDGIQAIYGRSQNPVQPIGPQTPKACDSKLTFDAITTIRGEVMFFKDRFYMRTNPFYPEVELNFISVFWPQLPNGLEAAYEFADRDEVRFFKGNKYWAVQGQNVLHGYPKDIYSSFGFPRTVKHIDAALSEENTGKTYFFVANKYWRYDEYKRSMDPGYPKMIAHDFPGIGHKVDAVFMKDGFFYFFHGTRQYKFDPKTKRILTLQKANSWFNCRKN
Outline: (§1)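 MMP-1 (38 nM) or MMP-9 (13 nM) with 50 fluorogenic substrate in 50 mM MOPS pH 6.0 and 0.05% NP-40, 37 °C for 60 min (linear range 90 min). Stopped with acetic acid (0.5% final); emission at 440 nm, excitation at 340 nm.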

Lethal factor [4] = molecular target: T1, Lethal factor; experiment: Non-competitive inhibition of Bacillus anthracis lethal factor using 50 uM MCA-KKVYPYPME[dnp]K amide as substrate after 30 mins by Eadie-Hofstee plot analysis
Lethal factor [5] = molecular target: T1, Lethal factor; experiment: Non-competitive inhibition of Bacillus anthracis lethal factor using 6.25 uM MCA-KKVYPYPME[dnp]K amide as substrate after 30 mins by Eadie-Hofstee plot analysis
Lethal factor [6] = molecular target: T1, Lethal factor; experiment: Non-competitive inhibition of Bacillus anthracis lethal factor using 100 uM MCA-KKVYPYPME[dnp]K amide as substrate after 30 mins by Eadie-Hofstee plot analysis
[7] = molecular target: Matrix metalloproteinase-9 (Homo sapiens, UniProt P14780); experiment: Inhibition of human MMP-9 after 60 mins by FRET assay
Outline: as §1

Lethal factor [8] = molecular target: T1, Lethal factor; experiment: Non-competitive inhibition of Bacillus anthracis lethal factor assessed as MCA-KKVYPYPME[dnp]K amide cleavage after 30 mins by Eadie-Hofstee plot analysis
Lethal factor [9] = molecular target: T1, Lethal factor; experiment: Inhibition of Bacillus anthracis lethal factor assessed as MCA-KKVYPYPME[dnp]K amide cleavage after 30 mins by fluorescence plate reader analysis
Lethal factor [10] = molecular target: T1, Lethal factor; experiment: Non-competitive inhibition of Bacillus anthracis lethal factor using 25 uM MCA-KKVYPYPME[dnp]K amide as substrate after 30 mins by Eadie-Hofstee plot analysis
Lethal factor [11] = molecular target: T1, Lethal factor; experiment: Non-competitive inhibition of Bacillus anthracis lethal factor using 12.5 uM MCA-KKVYPYPME[dnp]K amide as substrate after 30 mins by Eadie-Hofstee plot analysis
Lethal factor [12] = molecular target: T1, Lethal factor; experiment: Inhibition of Bacillus anthracis lethal factor by fluorescence assay
Outline: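 FRET-based assay: LF cleaves a SNAP-derived fluorogenic peptide, and cleavage is read as a change in fluorescence.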

Botulinum neurotoxin type A, sequence (P0DPI0 2-448 limits assumed): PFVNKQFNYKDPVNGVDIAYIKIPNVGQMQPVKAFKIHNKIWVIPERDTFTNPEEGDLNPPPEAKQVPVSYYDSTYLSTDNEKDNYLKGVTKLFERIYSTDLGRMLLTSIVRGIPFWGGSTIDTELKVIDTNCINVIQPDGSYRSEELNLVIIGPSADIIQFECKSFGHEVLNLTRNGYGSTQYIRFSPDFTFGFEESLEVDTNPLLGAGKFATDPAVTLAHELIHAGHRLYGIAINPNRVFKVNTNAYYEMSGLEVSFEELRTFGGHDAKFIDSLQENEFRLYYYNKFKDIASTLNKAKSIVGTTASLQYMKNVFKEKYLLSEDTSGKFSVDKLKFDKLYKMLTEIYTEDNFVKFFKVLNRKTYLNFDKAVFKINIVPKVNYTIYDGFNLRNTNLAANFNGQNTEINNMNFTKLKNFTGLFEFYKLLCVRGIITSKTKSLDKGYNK
Matrix metalloproteinase-9, sequence (P14780 whole entry): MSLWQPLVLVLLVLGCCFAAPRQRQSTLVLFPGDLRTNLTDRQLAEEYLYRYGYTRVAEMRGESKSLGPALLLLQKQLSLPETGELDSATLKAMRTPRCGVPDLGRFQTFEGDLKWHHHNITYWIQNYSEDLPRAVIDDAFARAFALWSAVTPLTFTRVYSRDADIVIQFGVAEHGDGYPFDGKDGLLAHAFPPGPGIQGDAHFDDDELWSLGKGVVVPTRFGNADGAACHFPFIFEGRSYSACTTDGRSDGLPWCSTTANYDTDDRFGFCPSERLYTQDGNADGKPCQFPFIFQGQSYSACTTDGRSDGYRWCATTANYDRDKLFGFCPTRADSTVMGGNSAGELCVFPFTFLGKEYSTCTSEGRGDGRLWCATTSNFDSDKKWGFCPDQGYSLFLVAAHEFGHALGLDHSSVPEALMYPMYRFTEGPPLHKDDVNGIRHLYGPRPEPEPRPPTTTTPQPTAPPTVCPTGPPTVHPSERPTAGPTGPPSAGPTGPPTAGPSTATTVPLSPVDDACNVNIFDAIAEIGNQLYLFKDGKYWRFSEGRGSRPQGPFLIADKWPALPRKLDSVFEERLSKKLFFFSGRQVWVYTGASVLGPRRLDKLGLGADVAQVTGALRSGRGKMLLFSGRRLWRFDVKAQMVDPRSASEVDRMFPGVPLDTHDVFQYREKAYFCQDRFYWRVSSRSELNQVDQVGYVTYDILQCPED

Cc1cc(S(=O)(=O)N[C@@H](C(=O)NO)C2CCOCC2)ccc1F
Ki (Lethal factor [1]): 24 nM

COc1ccccc1CCC(=O)Nc1ccc2nc(C)cc(N)c2c1
Ki (Lethal factor [2]): 478 nM | IC50 [3]: > 100000 nM | IC50 (Interstitial collagenase): > 100000 nM | IC50 (Lethal factor [4]): 1100 nM | IC50 (Lethal factor [5]): 729 nM | IC50 (Lethal factor [6]): 1220 nM | IC50 [7]: > 100000 nM | Ki (Lethal factor [8]): 2880 nM | IC50 (Lethal factor [9]): 3000 nM | IC50 (Lethal factor [10]): 952 nM | IC50 (Lethal factor [11]): 841 nM

O=c1oc2c(O)c(O)ccc2c2c1CCC2
Ki (Lethal factor [12]): 570 nM

Cc1cc(N)c2cc(NC(=O)c3ccc(-c4ccc5ncccc5c4)cc3)ccc2n1
Ki (Lethal factor [2]): 1260 nM | IC50 [3]: 38000 nM | IC50 (Interstitial collagenase): > 100000 nM | IC50 (Lethal factor [4]): 1160 nM | IC50 (Lethal factor [5]): 1260 nM | IC50 (Lethal factor [6]): 1100 nM | IC50 [7]: 1700 nM | Ki (Lethal factor [8]): 1140 nM | IC50 (Lethal factor [9]): 1600 nM | IC50 (Lethal factor [10]): 1220 nM | IC50 (Lethal factor [11]): 1250 nM
